17 molecules from ChEMBL document CHEMBL1128461, “Synthesis, X-ray crystallography, and pharmacokinetics of novel azomethine prodrugs of (R)-alpha-methylhistamine: highly potent and selective histamine H3 receptor agonists” (J Med Chem, 1995) can be followed below.

Data set [1] can be described thus: Conversion rate by hydrolysis of compound […] after 2 hr at a pH of 1.0. The data set is classed as ADME, cell-free. To be noted: pH 1; read-out: Conversion rate. The method in brief: (§1)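 Prodrug from a 10 mM DMSO stock, diluted to 4 μM final in 0.4 N HClO4 and held at room temperature. Aliquots were taken at intervals. Free 1 was measured by RIA: p-benzoquinone derivatization for 30 min, then rabbit antiserum and 125I tracer. Hydrolysis % is the measured 1 as a percent of the level for complete hydrolysis.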

Data set [2] in a line: Conversion rate by hydrolysis of compound in plasma after 4 hr at a pH of 7.4. The settings on record: pH 7.4, read-out: Conversion rate. The data set is classed as ADME, cell-free.
Data set [3] can be described thus: Conversion rate by hydrolysis of compound in plasma after 6 hr. In kind it is ADME, cell-free. The settings on record: read-out: Conversion rate. The gist of the method:
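Male Swiss mice (20–25 g) were given 24 μmol/kg prodrug orally in 1% methyl cellulose and decapitated at 0.5, 1, 3 or 6 h. Plasma HClO4 extracts were assayed by RIA for free 1, with total 1 measured after heating at 95 °C for 30 min. Value is AUCplasma(1)/[AUCplasma(1)+AUCplasma(prodrug)].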

Data set [4] can be described thus: Concentration of compound in Central nervous system; Not detectable. The data set is classed as ADME, tissue-based.
Data set [5] in a line: Conversion rate by hydrolysis of compound […] after 2 hr at a pH of 1.0; Not detectable. The data set is classed as ADME, cell-free. To be noted: pH 1, 2 h. The method in brief:
as §1

Data set [6] can be described thus: Conversion rate by hydrolysis of compound in plasma after 4 hr at a pH of 7.4; Not detectable. The data set is classed as ADME, cell-free. To be noted: pH 7.4, 4 h.
Data set [7] in a line: Plasma concentration (AUC) was determined; Not detectable. The data set is classed as ADME, cell-free.
Data set [8] is described as follows: Conversion rate by hydrolysis of compound in plasma after 6 h; Not detectable. The data set is classed as ADME, cell-free.

With `C[C@H](Cc1c[nH]cn1)/N=C(\c1ccccc1)c1cc(F)ccc1O`, the metabolised at 2 h in data set [1] came to 30%. For the same molecule, the metabolised at 4 h in data set [2] turned out to be 15.4%. In addition, in data set [3], the metabolised at 6 h is 24%.
`C[C@H](Cc1c[nH]cn1)/N=C(/c1cc(F)ccc1O)c1cccc2ccccc12`: the metabolised at 2 h in data set [1] stood at 0.2%. For the same molecule, the metabolised at 4 h in data set [2] came to 1.3%. For the same molecule, the “concentration in CNS” value in data set [4] is reported as “Not detectable”. The metabolised at 6 h in data set [3] was 11%.
As for `C[C@H](Cc1c[nH]cn1)N=C(c1ccccc1O)c1ccccc1O`, the Conversion rate entry in data set [5] and in data set [6] was “Not detectable” throughout. Also, the “concentration in CNS” value in data set [4] is “Not detectable”.
For the molecule `COc1ccc(/C(=N/[C@H](C)Cc2c[nH]cn2)c2ccccc2)c(O)c1`, the AUC result in data set [7] is reported as “Not detectable”. The metabolised at 2 h in data set [1] was 3%. For the same molecule, the metabolised at 4 h in data set [2] is 6%. Moreover, in data set [4], the “concentration in CNS” value was “Not detectable”.
On to `Cc1cc(O)c(/C(=N/[C@H](C)Cc2c[nH]cn2)c2ccccc2)cc1Cl`, for which the metabolised at 2 h in data set [1] amounted to 5.6%. In addition, the metabolised at 4 h in data set [2] was 2.8%. Also, in data set [4], the “concentration in CNS” value is given as “Not detectable”. The metabolised at 6 h in data set [3] came out at 41%.
As for `C[C@H](Cc1c[nH]cn1)/N=C(\c1ccc(F)cc1)c1ccccc1O`, the metabolised at 2 h in data set [1] was 20.1%. In addition, the metabolised at 6 h in data set [3] stood at 26%.
Turning to `C[C@@H]1Cc2[nH]cnc2C(c2ccccc2O)N1` (some centres undefined), in data set [7], the AUC entry is listed as “Not detectable”. In data set [1], the metabolised at 2 h turned out to be 0.2%. In addition, the “concentration in CNS” value in data set [4] was “Not detectable”. In addition, in data set [8], the Conversion rate entry is on record as “Not detectable”.
With `C[C@H](Cc1c[nH]cn1)/N=C(\c1ccc(F)cc1)c1cc(F)ccc1O`, the metabolised at 2 h in data set [1] was 63.8%. Further, in data set [2], the metabolised at 4 h was 33.8%. The metabolised at 6 h in data set [3] was determined as 45%.
Turning to `C[C@H](Cc1c[nH]cn1)/N=C(\c1ccc(Cl)cc1)c1ccccc1O`, in data set [1], the metabolised at 2 h came to 18.3%. Besides, the metabolised at 6 h in data set [3] was 28%.
`C[C@H](Cc1c[nH]cn1)/N=C(\c1ccccc1)c1ccccc1O`: the metabolised at 2 h in data set [1] was 14.1%. Moreover, the “concentration in CNS” value in data set [4] is recorded as “Not detectable”. Moreover, the metabolised at 6 h in data set [3] was 14%.
Consider `C[C@H](Cc1c[nH]cn1)/N=C(\c1ccc(Cl)cc1)c1cc(F)ccc1O`, for which the metabolised at 2 h in data set [1] turned out to be 62%. Besides, the metabolised at 4 h in data set [2] amounted to 15.2%. Further, in data set [3], the metabolised at 6 h amounted to 42%.
Consider `C[C@H](Cc1c[nH]cn1)/N=C(\c1ccccc1)c1cc(Br)ccc1O`, for which the metabolised at 2 h in data set [1] was determined as 34.6%. Besides, the metabolised at 4 h in data set [2] turned out to be 16.6%. For the same molecule, the metabolised at 6 h in data set [3] was determined as 31%.
Consider `Cc1ccc(O)c(/C(=N/[C@H](C)Cc2c[nH]cn2)c2ccccc2)c1`, for which, in data set [1], the metabolised at 2 h came to 11.9%. Besides, the “concentration in CNS” value in data set [4] was “Not detectable”. Moreover, the metabolised at 6 h in data set [3] turned out to be 29%.
`C[C@H](Cc1c[nH]cn1)/N=C(\c1ccccc1)c1cc(F)cc(Cl)c1O`: in data set [1], the metabolised at 2 h worked out at 79.3%. Further, the metabolised at 4 h in data set [2] stood at 19.6%. In data set [3], the metabolised at 6 h worked out at 28%.
The like results for `C[C@H](Cc1c[nH]cn1)/N=C(\c1ccc(F)cc1)c1cc(Cl)ccc1O` were, in that order, 67.1%, 26% and 40%.
Regarding `C[C@H](Cc1c[nH]cn1)/N=C(\c1ccccc1)c1cc(Cl)ccc1O`, the metabolised at 2 h in data set [1] was 46.9%. In data set [2], the metabolised at 4 h was determined as 23.2%. For the same molecule, in data set [4], the “concentration in CNS” value was “Not detectable”. Also, the metabolised at 6 h in data set [3] was 33%.
Consider `C[C@H](Cc1c[nH]cn1)/N=C(\c1ccc(Cl)cc1)c1cc(Cl)ccc1O`, for which, in data set [1], the metabolised at 2 h was determined as 62.7%. Further, in data set [2], the metabolised at 4 h came to 16.2%. Moreover, the metabolised at 6 h in data set [3] amounted to 58%.
